# Test results as given in ChEMBL document CHEMBL1134547 (J Med Chem, 2001).
# Assays:
# [1] = Inhibition of dihydrofolate reductase DHFR in Pneumocystis carinii.
# How it was run: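 Spectrophotometric DHFR assay following enzymatic reduction of dihydrofolate to tetrahydrofolate with NADPH cofactor. 1 mL mixture in phosphate buffer (40.7 mM, pH 7.4) containing NADPH (0.117 mM), dihydrofolate (0.092 mM), 2-mercaptoethanol (8.9 mM) and 0.018 units DHFR. IC50 is the drug concentration that halves the reduction rate relative to control.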
# [2] = Selectivity ratio of IC50(rat liver)/IC50(Mycobacterium avium)
# Dihydrofolate reductase [3] = molecular target: T1, Dihydrofolate reductase (Mycobacterium avium, UniProt O30463); test: Inhibitory activity against dihydrofolate reductase DHFR in Mycobacterium avium
# T1 sequence (O30463 whole entry): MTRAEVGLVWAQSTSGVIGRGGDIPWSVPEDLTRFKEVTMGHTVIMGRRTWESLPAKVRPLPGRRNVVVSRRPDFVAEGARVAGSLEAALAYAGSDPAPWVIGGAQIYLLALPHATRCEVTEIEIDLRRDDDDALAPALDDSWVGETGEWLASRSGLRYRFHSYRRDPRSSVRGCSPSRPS
# Dihydrofolate reductase [4] = molecular target: T2, Dihydrofolate reductase (Rattus norvegicus, UniProt Q920D2); test: Inhibitory activity against dihydrofolate reductase DHFR in rat liver
# T2 sequence (Q920D2 whole entry): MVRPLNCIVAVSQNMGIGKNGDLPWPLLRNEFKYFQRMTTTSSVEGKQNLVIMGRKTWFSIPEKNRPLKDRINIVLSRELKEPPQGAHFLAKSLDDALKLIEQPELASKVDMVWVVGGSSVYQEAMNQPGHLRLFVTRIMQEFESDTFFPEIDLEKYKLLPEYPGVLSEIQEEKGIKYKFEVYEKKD
# [5] = molecular target: T3, Bifunctional dihydrofolate reductase-thymidylate synthase (Toxoplasma gondii, UniProt Q07422); test: Inhibitory activity against dihydrofolate reductase DHFR in Toxoplasma gondii.
# T3 sequence (Q07422 whole entry): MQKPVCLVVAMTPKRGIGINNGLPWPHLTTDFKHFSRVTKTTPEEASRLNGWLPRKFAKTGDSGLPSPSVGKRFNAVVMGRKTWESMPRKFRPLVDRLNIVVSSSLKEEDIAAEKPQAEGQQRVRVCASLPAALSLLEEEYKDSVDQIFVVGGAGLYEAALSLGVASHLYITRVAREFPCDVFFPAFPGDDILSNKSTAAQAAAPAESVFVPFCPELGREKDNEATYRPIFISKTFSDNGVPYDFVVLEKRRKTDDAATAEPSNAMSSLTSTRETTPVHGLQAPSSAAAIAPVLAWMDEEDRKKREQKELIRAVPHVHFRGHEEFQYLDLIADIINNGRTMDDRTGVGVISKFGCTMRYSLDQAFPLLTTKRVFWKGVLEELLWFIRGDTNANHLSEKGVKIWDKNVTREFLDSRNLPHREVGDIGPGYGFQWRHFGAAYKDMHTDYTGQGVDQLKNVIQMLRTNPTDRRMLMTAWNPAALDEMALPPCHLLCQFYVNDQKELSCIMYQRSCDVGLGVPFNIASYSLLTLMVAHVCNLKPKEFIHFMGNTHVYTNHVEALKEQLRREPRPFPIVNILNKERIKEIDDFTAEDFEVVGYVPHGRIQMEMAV
IC50 [1] [nM],IC50 (Dihydrofolate reductase [4]) [nM],SMILES,Selectivity ratio [2],IC50 (Dihydrofolate reductase [3]) [nM],IC50 [5] [nM]
53,280,CCc1nc(N)nc(N)c1-c1ccc(Cl)c(/N=N/N(CCOC(C)=O)Cc2cccc3ccccc23)c1,,,200
850,690,CCc1nc(N)nc(N)c1-c1ccc(Cl)c(/N=N/N(CCOC(=O)c2ccccc2)Cc2ccccc2)c1,,,220
1500,450,CCc1nc(N)nc(N)c1-c1ccc(Cl)c(/N=N/N(CCOC(C)=O)Cc2cc(OC)c(OC)c(OC)c2)c1,,,70
1400,390,CCc1nc(N)nc(N)c1-c1ccc(Cl)c(/N=N/N(CCOC(C)=O)Cc2ccc(OC)c(OC)c2)c1,,,80
1350,6620,CCc1nc(N)nc(N)c1-c1ccc(Cl)c(/N=N/N(CCOC(C)=O)Cc2ccc(C(F)(F)F)cc2)c1,,,2540
,2100,CCc1nc(N)nc(N)c1-c1ccc(Cl)c(/N=N/N(CCOC(C)=O)Cc2ccc(OC)cc2)c1,,,440
580,1290,CCc1nc(N)nc(N)c1-c1ccc(Cl)c(/N=N/N(CCOC(C)=O)Cc2cccc(Cl)c2)c1,,,1160
4700,8400,CCc1nc(N)nc(N)c1-c1ccc(Cl)c(/N=N/N(CCOC(C)=O)Cc2ccccc2Cl)c1,,,6100
1260,6510,CCc1nc(N)nc(N)c1-c1ccc(Cl)c(/N=N/N(CCO)[C@@H](C)c2ccccc2)c1,,,2700
92000,14900,CCc1nc(N)nc(N)c1-c1ccc(Cl)c(/N=N/N(CCOC(C)=O)Cc2ccccc2F)c1,,,7800
3650,,CCc1nc(N)nc(N)c1-c1ccc(Cl)cc1 [PYRIMETHAMINE],,,
260,,CCc1nc(N)nc(N)c1-c1ccc(Cl)c(/N=N/N(CCO)Cc2ccccc2)c1,,,
590,620,CCc1nc(N)nc(N)c1-c1ccc(Cl)c(/N=N/N(CCOC(C)=O)Cc2ccc3ccccc3c2)c1,,,1050
2800,,CCc1nc(N)nc(N)c1-c1ccc(Cl)c(/N=N/N(C)C)c1,,,
940,1800,CCc1nc(N)nc(N)c1-c1ccc(Cl)c(/N=N/N(CCOC(C)=O)Cc2ccc(Cl)cc2)c1,,,800
1090,6440,CCc1nc(N)nc(N)c1-c1ccc(Cl)c(/N=N/N(CCO)[C@H](C)c2ccccc2)c1,,,1470
1200,3700,CCc1nc(N)nc(N)c1-c1ccc(Cl)c(/N=N/N(CCOC(=O)C(C)C)Cc2ccccc2)c1,,,660
1300,3300,CCC(=O)OCCN(Cc1ccccc1)/N=N/c1cc(-c2c(N)nc(N)nc2CC)ccc1Cl,,,700

SMILES,IC50 [1] [nM],IC50 (Dihydrofolate reductase [4]) [nM],Selectivity ratio [2],IC50 (Dihydrofolate reductase [3]) [nM],IC50 [5] [nM]
CCc1nc(N)nc(N)c1-c1ccc(Cl)c(/N=N/N(CCOC(C)=O)Cc2cccc(F)c2)c1,2220,3870,0.95,4070,1250
CCc1nc(N)nc(N)c1-c1ccc(Cl)c(/N=N/N(CCOC(C)=O)Cc2ccc(F)cc2)c1,1910,3830,0.51,7460,4400
CCc1nc(N)nc(N)c1-c1ccc(Cl)c(/N=N/N(CCCO)Cc2ccccc2)c1,680,7350,1.88,3900,2010
CCc1nc(N)nc(N)c1-c1ccc(Cl)c(/N=N/N(CCOC(C)=O)Cc2cccc([N+](=O)[O-])c2)c1,1300,1610,0.44,3690,830
CCc1nc(N)nc(N)c1-c1ccc(Cl)c(/N=N/N(CCO)CCc2ccccc2)c1,480,4670,0.86,5420,1790
CCc1nc(N)nc(N)c1-c1ccc(Cl)c(/N=N/N(CCOC(C)=O)Cc2cccc(C)c2)c1,5290,5800,0.23,25200,5390
CCc1nc(N)nc(N)c1-c1ccc(Cl)c(/N=N/N(CCOC(C)=O)Cc2ccc([N+](=O)[O-])cc2)c1,1210,3330,0.62,5340,850
CCc1nc(N)nc(N)c1-c1ccc(Cl)c(/N=N/N(CCOC(C)=O)Cc2ccncc2)c1,3460,6190,3.05,2030,640
CCc1nc(N)nc(N)c1-c1ccc(Cl)c(/N=N/N(CCOC(C)=O)Cc2ccccc2C)c1,11100,11200,,24500,830
CCc1nc(N)nc(N)c1-c1ccc(Cl)c(/N=N/N(CCOC(C)=O)Cc2cc(OC)cc(OC)c2)c1,860,845,0.19,4360,378
CCc1nc(N)nc(N)c1-c1ccc(Cl)c(/N=N/N(CCOC(C)=O)Cc2ccc(C)cc2)c1,1700,3850,0.87,4430,630
